Data reported in ChEMBL document CHEMBL1138744, “In vitro cytotoxic activities of 2-alkyl-4,6-diheteroalkyl-1,3,5-triazines: new molecules in anticancer research” (J Med Chem, 2004).

Experiments:
Type in all cases: functional, cell-based
HL-60 [1] = test: Cytotoxic activity of compound towards human HL60 cell line after 48 hr of administration; conditions: HL-60, 48 h
HL-60 [2] = test: Cytotoxic activity of compound towards human HL60 cell line after 72 hr of administration; conditions: HL-60, 72 h
C6 [3] = test: Cytotoxic activity of compound towards […] cell line after 48 hr of administration; conditions: Rattus norvegicus, C6, 48 h
C6 [4] = test: Cytotoxic activity of compound towards […] cell line after 72 hr of administration; conditions: Rattus norvegicus, C6, 72 h
L1210 [5] = test: Cytotoxic activity of compound towards human leukemia L1210 cell line after 48 hr of administration; conditions: Mus musculus, L1210, 48 h
L1210 [6] = test: Cytotoxic activity of compound towards human L1210 cell line after 72 hr of administration; conditions: Mus musculus, L1210, 72 h
HCT-116 = test: Cytotoxic activity of compound towards human cancer cell line HCT116 (colon cancer)
In short: (§1)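 Compounds first passed a one-dose primary assay on three cell lines, then were tested on a 60-line human tumour panel. Dose–response curves gave growth-inhibition values (IG50, μM). For each compound, only the most sensitive of the 60 lines was reported.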

SR = test: Cytotoxic activity of compound towards human cancer cell line SR (leukemia); in short: as §1
OVCAR-4 = test: Cytotoxic activity of compound towards human cancer cell line OVCAR-4 (ovarian cancer); in short: as §1
CAKI-1 = test: Cytotoxic activity of compound towards human cancer cell line CAKI-1 (renal cancer); in short: as §1
HOP-62 = test: Cytotoxic activity of compound towards human cancer cell line HOP-62 (lung cancer); in short: as §1
LOX IMVI = test: Cytotoxic activity of compound towards human cancer cell line LOX IMVI (melanoma); in short: as §1
C6 [7] = test: Cytotoxic activity of compound towards […] cell line after 72 hr of administration; NE= No effect
HL-60 [8] = test: Cytotoxic activity of compound towards human HL60 cell line after 48 hr of administration; NE= No effect
HL-60 [9] = test: Cytotoxic activity of compound towards human HL60 cell line after 72 hr of administration; NE= No effect
L1210 [10] = test: Cytotoxic activity of compound towards human L1210 cell line after 72 hr of administration; NE= No effect
L1210 [11] = test: Cytotoxic activity of compound towards […] cell line after 48 hr of administration; NE= No effect
[12] = Cytotoxic activity of compound towards human L1210 cell line after 72 hr of administration; a is No cytotoxic effect

SMILES | IC50 (HL-60 [1]) [µM] | IC50 (HL-60 [2]) [µM] | IC50 (C6 [3]) [µM] | IC50 (C6 [4]) [µM] | IC50 (L1210 [5]) [µM] | IC50 (L1210 [6]) [µM] | further results
COc1ccc(Oc2nc(Oc3ccc(OC)cc3)nc(Oc3ccc(OC)cc3)n2)cc1 | 70.8 | 52.5 | – | – | – | – | –
COc1nc(C#CC(C)(C)O)nc(OC)n1 | 15.8 | 15.1 | 16.2 | 15.1 | 14.1 | 12.9 | –
COc1nc(C#CC2CCCCC2)nc(OC)n1 | – | – | – | – | – | – | IC50 (HCT-116): 0.4 µM
CC[C@H](C)Cc1nc(N2CCOCC2)nc(N2CCOCC2)n1 | 219 | 141 | 575 | 240 | 141 | 57.5 | –
COc1ccc(Oc2nc(C#CC(C)(C)O)nc(Oc3ccc(OC)cc3)n2)cc1 | 17 | 36.3 | > 10000 | > 10000 | 11 | 14.1 | IC50 (SR): 0.63 µM
COc1nc(OC)nc(OC)n1 | 302 | 339 | – | – | – | – | –
COc1nc(C#CC2(O)CCCCC2)nc(OC)n1 | – | – | – | – | – | – | IC50 (OVCAR-4): 1.86 µM
COc1nc(OC)nc(-c2cccc(F)c2)n1 | – | – | – | – | – | – | IC50 (CAKI-1): < 0.01 µM
CCC(O)C#Cc1nc(OC)nc(OC)n1 (stereo not given) | – | – | – | – | – | – | IC50 (HOP-62): 4.9 µM
COc1nc(C#CCCCC#N)nc(OC)n1 | – | – | – | – | – | – | GI50 (LOX IMVI): 2.09 µM
C1CN(c2nc(N3CCOCC3)nc(N3CCOCC3)n2)CCO1 | 129 | 100 | 151 | 288 | 151 | 110 | –
CC(C)(C)C#Cc1nc(N(CCO)CCO)nc(N(CCO)CCO)n1 | – | – | 3390 | – | – | – | IC50 (C6 [7]): Not Active; IC50 (HL-60 [8]): Not Active; IC50 (HL-60 [9]): Not Active; IC50 (L1210 [10]): Not Active; IC50 (L1210 [11]): Not Active
COc1nc(C#CC(C)(C)C)nc(OC)n1 | 7.08 | 7.08 | 16.6 | 16.6 | 12 | 9.12 | IC50 (SR): 5.25 µM
COc1ccc(Nc2nc(C#CC(C)(C)C)nc(Nc3ccc(OC)cc3)n2)cc1 | 589 | 575 | > 10000 | > 10000 | – | – | IC50 (L1210 [11]): Not Active; IC50 [12]: No effect
CC(C)c1nc(N2CCOCC2)nc(N2CCOCC2)n1 | 87.1 | 200 | 141 | 490 | 93.3 | 67.6 | –
CC(C)(C)C#Cc1nc(N2CCOCC2)nc(N2CCOCC2)n1 | 182 | 389 | 6610 | – | 182 | 120 | IC50 (C6 [7]): Not Active
